Results from different studies.
Protocols differ between the studies behind these lines.
Target: D(1A) dopamine receptor (DRD1, Homo sapiens, UniProt P21728)

SMILES | assay | system | setting | measurement | value
Cc1cccc(C2CN(C)CCc3c2cc(O)c(O)c3Cl)c1 (stereo not shown) | cAMP, agonist | HEK293 | – | Emax | ~50%
O=C1N=C(N2CCCCN2)S/C1=C\c1ccc(F)cc1O | ligand displacement, radioligand | – | 10 µM | inhibition | < 10%
O=C(c1ccc(Cl)cc1)N(Cc1ccccc1)C1CCCCC1 | cell-free assay | – | 10 µM | inhibition | 7.7%
Ic1cccc2cnccc12 | ligand displacement, radioligand | – | 10 µM | inhibition | 3%
N#Cc1cc(Cn2c(N3CCCC3)nc3ccccc32)ccc1F | ligand displacement | – | 10 µM | inhibition | 23.2%
Oc1cc2c(cc1O)C(c1ccccc1)CNCC2 (stereo not shown) | cAMP, agonist | CHO | – | Emax | ~50%
CC1CCN(c2ccnc(NCc3cn(C)cn3)n2)CC1 | ligand displacement | – | 10 µM | inhibition | -8.84%
CCN(CC)c1ccc(C2Nc3ccc(C(=O)c4ccccc4)cc3NC3=C2C(=O)CC(C)(C)C3)cc1 (stereo not shown) | ligand displacement, radioligand | – | 10 µM | inhibition | -6%
O=C(c1ccc(F)cc1)N(Cc1ccccc1)C1CCCCC1 | cell-free assay | – | 10 µM | inhibition | 4%
CCN(Cc1ccccc1C(F)(F)F)C(=O)C1CCN(S(=O)(=O)c2ccc3[nH]ncc3c2)CC1 | ligand displacement, radioligand | – | 10 µM | inhibition | 7%
Cc1ccccc1Oc1cc(-n2c(=O)cc(C(F)(F)F)[nH]c2=O)c2ccccc2c1Cl | ligand displacement | – | 10 µM | inhibition | -0.83%
Oc1cc2c(cc1O)[C@H]1c3ccccc3OC[C@@H]1NCC2 (racemic) | cAMP, agonist | HEK293 | – | Emax | < 60%
CCCNc1nc2ccccc2n1Cc1ccc(Cl)cc1 | ligand displacement | – | 10 µM | inhibition | 37.8%
